RAM inhibit = inhibitors of the yeast RAM network. AID 868. S. cerevisiae dse1pr::URA3 reporter, 5-FOA growth OD615, 2 d; analog-sensitive cbk1-as2 kinase mutant strain. 1.8% of 190,000 active. inhibition, % at 50 µM;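 active = inhibition above a set limit, 3 SD over mean compound inhibition, cut at about 8.4% in these data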;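 note: 0% = DMSO-only wells with no growth and 100% = 10 µM 1-NA-PP1 full growth; inhibition rescues growth on 5-FOA so higher OD means more RAM inhibition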
MT stabilize HCS = microtubule stabilizers in HeLa cells | HeLa tubulin immunostaining HCS, 24 h; share of cells brighter than vehicle mean+2SD | % tubulin-high responders, % at 10 µM | 0.83% of 200,000 active | AID 2205;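 active = plate Z-score above 3 for both tubulin-high and condensed-nucleus cell shares, with cell loss under 80%, at 10 µM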;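 note: anti alpha tubulin signal scored within the nucleus-defined area of each cell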
b-catenin transl = alters nuclear translocation of beta-catenin in HeLa cells; nuclear translocation activity, % at 5 µM; immunofluorescence imaging; 0.3% of 190,000 active;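 active = nuclear translocation activity above 50% at 5 µM, with a well cell count of 50 or more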;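 note: per-cell ratio of nuclear to cytoplasmic median beta-catenin stain intensity; plate controls were DMSO negative control for no effect and GSK-3 inhibitor IX positive control for full effect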
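Test system: HeLa cells, endogenous beta-catenin; Compound: single 5 µM dose plus 0.02–20 µM confirmation series; Times: compound exposure 24 h at 37°C; Signal: fluorescence imaging of beta-catenin antibody stain plus DAPI; Read-out: % activation, nuclear-to-cytoplasmic median beta-catenin signal ratio per cell.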
Yeast life ext = yeast lifespan extension | inhibition of the nicotinamide effect, % at 10 µM | AID 775 | S. cerevisiae growth with nicotinamide, OD615; deaD strain in restrictive glucose medium | 0.68% of 130,000 active;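 active = inhibition above a set limit, placed 3 SD over the median of all compounds, cut at about 26% in these data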;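 note: 0% = nicotinamide-treated wells and 100% = cells grown without nicotinamide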
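Test system: DeaD-strain S. cerevisiae / Buffer or medium: restrictive glucose medium / Also added: nicotinamide 1.5 mM / Doses: one concentration, 10 µM, DMSO 0.25% / Schedule: 48 h at 30 °C / Signal: OD615 measurement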
Efa HMGR inh = E. faecalis class II HMG-CoA reductase inhibition. AID 1066. 0.41% of 190,000 active. purified E. faecalis HMGR, NADPH absorbance 340 nm kinetic. inhibition, % at 10 µM;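 active = inhibition above a set limit, the median over all tested compounds plus 3 SD, cut at about 9.5% in these data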;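 note: enzyme runs in reverse so mevalonate oxidation gives rising NADPH absorbance; 0% = complete reaction with DMSO and 100% = background rate lacking mevalonate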
Yeast growth inh = chemicals that inhibit yeast BB579 growth in restrictive medium (lifespan-shortening candidates) | S. cerevisiae BB579 growth, OD615, 48 h | inhibition, % at 10 µM | 0.51% of 140,000 active | AID 804;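 active = inhibition above a set limit, 3 SD over the mean compound inhibition, cut at about 44% in these data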
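Detection: OD615 turbidity measurement; Material: Saccharomyces cerevisiae DeaD strain BB579, replicative lifespan model yeast; Timing: 48 h exposure, 30 °C; Doses: single 10 µM dose; Medium: CSMM-D restrictive synthetic medium containing dextrose (glucose); Controls: amphotericin B at 10 µg/mL as positive control.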
* = called active by the depositor; x = no result shown. In the library only some 3.5% were active in any assay of this set; here they are far more common.

SMILES	RAM inhibit	MT stabilize HCS	b-catenin transl	Yeast life ext	Efa HMGR inh	Yeast growth inh
O=C(Cn1cc2c(n1)CCCCC2)Nc1ccccc1Br	x	x	0.1	x	x	x
CCOC(=O)C1(Cc2ccccc2)CCN(Cc2cc(OC)c3c(c2)OCO3)CC1	1.5	2.6	0.2	x	0.9	x
CN(C)C(CNC(=O)CCOc1ccccc1)c1ccco1 (stereo not drawn)	1.2	1.5	-2.7	x	21.2*	x
CC1=C(C(=O)OCc2ccccc2)C(c2ccccc2)NC(=O)N1CCCCCC(=O)O (stereo not drawn)	10.3*	3.5	-4.4	9.9	4.2	-50.1
Cc1cccc2cc(C#N)c(NCCNC(=O)COc3ccccc3)nc12	10.2*	2.1	-1.4	x	-3.5	x
Cc1ccc(S(=O)(=O)N/N=C\c2ccccc2OCc2ccccc2)cc1	4.5	24.8*	x	-17.3	-5.2	-45.4
CCCn1nnc(NC(=O)c2ccc3c(c2)OCO3)n1	x	x	0.5	x	x	x
CCOC(=O)c1cnc(SC)nc1Oc1cccc(NS(=O)(=O)c2ccccc2)c1	6.2	4.2	-1.7	3.3	-2.5	-14.3
CC1=Nc2cc(C(=O)NCCCOC(C)C)ccc2Sc2ccc(C)cc21	-0.9	12.1	37.6	x	-0.9	x
O=C1N=C2N(CCN3CCCCC3)c3ccccc3N2/C1=C\c1ccc([N+](=O)[O-])o1	0.3	39.7	0.3	x	-3.2	x
COc1cc(NS(C)(=O)=O)cc(OC)c1OC	0.5	3.4	-9.6	x	-1.1	x
O=C(NCCCO)c1ccc(CSc2nc3ccccc3[nH]2)cc1	4.7	1.3	1.0	x	13.2*	x
O=C1c2ccccc2NC(c2ccccn2)N1c1ccccc1F (stereo not drawn)	-0.8	3.9	2.0	x	-9.3	7.1
CCOCCCNC(=O)C(NC(=O)Cc1c[nH]c2ccccc12)c1ccccc1 (stereo not drawn)	0.1	2.5	0.8	x	-1.3	x
O=C(CSc1nnc(-c2ccccc2F)n1CCc1ccccc1)Nc1ccc2[nH]c(=O)[nH]c2c1	9.0*	3.9	3.4	-1.7	0.0	-13.0
COc1cc(C(=O)OCC(C)=O)ccc1OCc1c(C)noc1C	-0.8	31.1*	45.0	x	-4.3	x
CCCN1CNc2c(c(=O)[nH]c(=S)n2CCc2ccc(OC)c(OC)c2)C1	3.5	3.7	-5.2	x	-1.0	x
CCCC1=C/C(=C/c2ccc(-c3ccccc3OC)o2)C(=O)O1	7.7	4.6	-0.9	5.0	7.8	-51.4
Cc1ccc(C)c(NC(=O)CN(C)C(=O)c2nn(C)c(=O)c3ccccc23)c1	0.5	3.2	-0.5	x	-1.7	x
Cc1ccc(SCCNC(=S)Nc2cc(C)ccc2C)cc1	8.9*	1.8	x	-13.0	-4.8	7.9
Cc1ccc(SCCNC(=O)/C=C/c2cccc([N+](=O)[O-])c2)cc1	9.7*	3.0	0.1	-5.0	-3.1	-24.2
CCS(=O)(=O)c1ccc(C(=O)Nc2ccccc2OC)c(Cl)c1Cl	0.8	4.3	-4.2	x	-0.8	x
CCN(c1ccc(NC(=O)COC(=O)CCc2cc(OC)c(OC)c(OC)c2)cc1)C(C)C	0.1	2.4	4.1	x	1.2	x
CCCNC(=O)/C=C/C(=O)O	0.4	0.7	-0.5	x	2.1	x
COc1ccc(C)cc1NC(=O)CSc1nnc(COc2ccccc2)n1Cc1ccco1	9.5*	2.3	-4.2	-3.5	2.3	-12.9
SMILES	RAM inhibit	MT stabilize HCS	b-catenin transl	Yeast life ext	Efa HMGR inh	Yeast growth inh
Cc1noc(C)c1CSc1nc2[nH]ncc2c(=O)n1-c1ccccc1	0.5	24.5*	2.8	-13.8	-9.2	6.3
CC1=C(C(=O)OCc2ccccc2)C(c2ccc(-c3ccccc3)cc2)NC(=O)N1CCCCCC(=O)O (stereo not drawn)	10.7*	3.1	-1.9	20.2	-7.3	-40.5
CCCCCCNC(=O)C(=O)NCCc1ccc(Cl)cc1	4.0	6.3	2.4	x	46.9*	x
CC(=O)c1cc2c(cc1NS(=O)(=O)c1ccccc1)OCO2	0.8	1.3	x	-13.1	-2.4	-31.1
COc1ccccc1/C=C(/C(=O)OCC(N)=O)c1ccccc1	-1.1	3.6	x	-3.2	-1.7	-2.6
Cc1cc(C)n2nc(C(=O)Nc3cccc(S(=O)(=O)N(C)c4ccccc4)c3)nc2n1	x	x	-0.2	x	x	x
O=C(Nc1nccs1)c1cn(-c2ccccc2)nc1-c1ccccc1	2.2	34.0*	x	-12.7	-4.9	-57.0
COc1ccc(S(=O)(=O)N(C)c2ccc(C(=O)N3CCCC3)cc2)cc1	0.7	1.1	0.8	x	9.7*	x
CN(C)Cc1nnnn1-c1ccccc1	x	x	1.7	x	x	x
C=CCSc1nc2sc3c(c2c(=O)n1CC=C)CCc1ccccc1-3	-0.8	3.9	x	-0.8	-2.5	0.8
Cc1cc(Nc2nc3ccccc3nc2Cl)n(-c2ccccc2)n1	3.0	12.5*	x	-10.1	-5.3	5.0
Cc1ccc2nc(NC(=O)C3CCN(S(=O)(=O)c4cnc[nH]4)CC3)sc2c1	11.1*	2.9	-0.8	6.3	5.4	-50.4
COc1ccc(/C=N/Nc2nc(Nc3ccccc3)nc(N3CCCCC3)n2)cc1OC	0.0	1.8	x	-11.0	-2.1	-49.1
CCOC(=O)c1ccc(CNCc2ccc(Br)cc2)cc1	2.0	2.3	-0.6	6.5	-1.3	-4.2
O=Cc1c(Cl)nc2ccccn2c1=O	x	x	-1.4	x	x	x
CCOC(=O)c1sc(NC(=O)c2ccc(S(=O)(=O)N(C)C)cc2)nc1C	10.1*	3.9	-3.6	-15.3	0.3	-44.5
O=C(O/N=C\c1ccc(N2CCCCC2)c([N+](=O)[O-])c1)c1cccc(Cl)c1	11.2*	2.3	1.1	-5.5	-1.3	-47.7
COC(=O)c1ccccc1NC(=O)c1ccc(COc2ccc(C)c(C)c2)o1	10.2*	2.5	-2.2	-23.0	-12.0	-25.7
COc1ccc(C)cc1-n1nnnc1SC/C(O)=C(\C#N)c1nc2ccccc2[nH]1	9.1*	4.6	x	-2.5	-5.1	-4.1
C=C(C(=O)c1ccccc1)C(CC(=O)c1ccccc1)c1ccccc1 (stereo not drawn)	6.8	7.3	-0.4	38.8*	-1.0	-15.4
CN1CCN(C(=O)c2cc(C(C)(C)C)cc(C(C)(C)C)c2)CC1	-0.4	2.2	-1.0	x	2.7	x
CC(C)(C)NC(=S)NC(C)(C)C	x	x	-0.5	x	x	x
CC(=O)NC1=NN(C(C)=O)C(C)(c2cccs2)S1 (stereo not drawn)	1.6	39.3*	1.6	x	-3.7	-13.9
COc1ccc2cc(-c3[nH]ncc3CN3CCCC3c3nonc3C)ccc2c1 (stereo not drawn)	1.8	10.7*	2.1	x	-0.4	x
COc1ccc(CNC(=O)c2c(O)c3cccc4c3n(c2=O)CCC4)cc1	3.0	1.9	-4.5	33.7*	-0.9	-3.1
Cc1cc(Nc2nc3ccccc3nc2Cl)n(-c2ccccc2C)n1	-0.8	13.2*	1.0	-7.8	-3.9	1.1
